Data on 18 compounds can be found in ChEMBL document CHEMBL1153922, “Exploration of 4,4-disubstituted pyrrolidine-1,2-dicarboxamides as potent, orally active Factor Xa inhibitors with extended duration of action” (Bioorg Med Chem, 2009).

SMILES strings stand for the structures.

The nature of data set [1]: Clearance in iv dosed rat by cassette studies. The class given is ADME, organism-based. Conditions: in vivo. In short, it runs like this: (§1)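 Rat PK from intravenous cassette dosing, in which several compounds are given together in one IV administration, followed by plasma sampling to derive clearance, Vdss and elimination half-life.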
Data set [2] can be described thus: Volume of distribution at steady state in iv dosed rat by cassette studies. Type of data set: ADME, organism-based. Conditions: in vivo, read-out: Vdss. In short, it runs like this:
as §1

Data set [3] can be described thus: Half life in iv dosed dog by cassette studies. The class given is ADME, organism-based, Canis lupus familiaris. Conditions: in vivo. In short, it runs like this:
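Dog half-life from intravenous cassette dosing, with compounds co-administered IV and plasma sampled for elimination t1/2.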

Data set [4] can be described thus: Half life in iv dosed rat by cassette studies. Type of data set: ADME, organism-based. The following applies: in vivo. In short, it runs like this: as §1
Data set [5] in a line: Volume of distribution at steady state in Beagle dog at 0.5 mg/kg, iv. The class given is ADME, organism-based, Canis lupus familiaris. Details: dose 0.5 mg/kg, route intravenous. The following applies: in vivo, read-out: Vdss. The method, boiled down: (§2)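 Single-dose pharmacokinetics in male animals, with rats being Sprague Dawley. IV dosing was 0.5 mg/kg (rat N = 2, dog N = 3). Oral dosing was 3 mg/kg (rat N = 3, dog N = 2). Plasma was sampled to derive Cmax, Tmax, AUCinf, clearance, Vdss and t1/2, and oral bioavailability (F) was calculated from the PO versus IV exposure.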

Data set [6] can be described thus: Cmax in Beagle dog at 3 mg/kg, po. Type of data set: ADME, organism-based, Canis lupus familiaris. Details: dose 3 mg/kg, route oral. Conditions: in vivo. In short, it runs like this:
as §2

Data set [7] can be described thus: AUC (infinity) in Beagle dog at 3 mg/kg, po. The class given is ADME, organism-based, Canis lupus familiaris. On the set-up: time infinity, dose 3 mg/kg, route oral. The following applies: plasma. The method, boiled down:
as §2

The nature of data set [8]: Half life in Sprague-Dawley rat at 0.5 mg/kg, iv. Type of data set: ADME, organism-based. Conditions: in vivo. Details: dose 0.5 mg/kg, route intravenous. In short, it runs like this: as §2
Data set [9] can be described thus: Half life in Beagle dog at 0.5 mg/kg, iv. The class given is ADME, organism-based, Canis lupus familiaris. Details: dose 0.5 mg/kg, route intravenous. Conditions: in vivo. The method, boiled down: as §2
A short description of data set [10]: Absolute oral bioavailability in Beagle dog at 3 mg/kg. Type of data set: ADME, organism-based, Canis lupus familiaris. The following applies: in vivo. In short, it runs like this:
as §2

Data set [11] in a line: Tmax in Sprague-Dawley rat at 3 mg/kg, po. On the set-up: dose 3 mg/kg, route oral. The class given is ADME, organism-based. Conditions: in vivo. In short, it runs like this: as §2
Data set [12] is described as follows: Absolute oral bioavailability in Sprague-Dawley rat at 3 mg/kg. Type of data set: ADME, organism-based. Conditions: in vivo. In short, it runs like this: as §2
Data set [13] is described as follows: Clearance in Sprague-Dawley rat at 0.5 mg/kg, iv. Type of data set: ADME, organism-based. Details: dose 0.5 mg/kg, route intravenous. The following applies: in vivo. In short, it runs like this: as §2
The nature of data set [14]: AUC (infinity) in Sprague-Dawley rat at 3 mg/kg, po. The class given is ADME, organism-based. On the set-up: dose 3 mg/kg, route oral, time infinity. The following applies: plasma. The method, boiled down: as §2
The nature of data set [15]: Clearance in Beagle dog at 0.5 mg/kg, iv. Type of data set: ADME, organism-based, Canis lupus familiaris. Details: dose 0.5 mg/kg, route intravenous. The following applies: in vivo. In short, it runs like this:
as §2

Data set [16] is described as follows: Tmax in Beagle dog at 3 mg/kg, po. The class given is ADME, organism-based, Canis lupus familiaris. On the set-up: dose 3 mg/kg, route oral. Conditions: in vivo. The method, boiled down: as §2
Data set [17] in a line: Volume of distribution at steady state in Sprague-Dawley rat at 0.5 mg/kg, iv. On the set-up: dose 0.5 mg/kg, route intravenous. The following applies: in vivo, read-out: Vdss. The class given is ADME, organism-based. The method, boiled down:
as §2

Data set [18] can be described thus: AUC (infinity) in Sprague-Dawley rat at 0.5 mg/kg, iv. The following applies: plasma. Details: time infinity, dose 0.5 mg/kg, route intravenous. Type of data set: ADME, organism-based. The method, boiled down:
as §2

Data set [19] can be described thus: Cmax in Sprague-Dawley rat at 3 mg/kg, po. Type of data set: ADME, organism-based. On the set-up: dose 3 mg/kg, route oral. The following applies: in vivo. The method, boiled down: as §2
A short description of data set [20]: AUC (infinity) in Beagle dog at 0.5 mg/kg, iv. The following applies: plasma. Details: time infinity, dose 0.5 mg/kg, route intravenous. Type of data set: ADME, organism-based, Canis lupus familiaris. In short, it runs like this: as §2
Data set [21] in a line: Half life in iv dosed rat by singleton studies. The following applies: in vivo. The class given is ADME, organism-based. In short, it runs like this:
(§3)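 Rat PK from intravenous singleton dosing, in which each compound is given alone IV, followed by plasma sampling to derive clearance, Vdss and elimination half-life.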

A short description of data set [22]: Volume of distribution at steady state in iv dosed rat by singleton studies. The class given is ADME, organism-based. The following applies: in vivo, read-out: Vdss. In short, it runs like this:
as §3

Data set [23] can be described thus: Clearance in iv dosed rat by singleton studies. The following applies: in vivo. Type of data set: ADME, organism-based. In short, it runs like this:
as §3

The nature of data set [24]: Half life in iv dosed dog by singleton studies. Type of data set: ADME, organism-based, Canis lupus familiaris. The following applies: in vivo. The method, boiled down:
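Dog half-life from intravenous singleton dosing, with each compound given alone IV and plasma sampled for elimination t1/2.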

The clearance is the volume of plasma or blood freed of the substance per unit of time. A lower clearance goes with a low capacity for elimination. As usually defined, the half-life is how long it takes for the measured level to halve. In data set [1], `O=C(Nc1ccc(-n2ccccc2=O)cn1)[C@H]1C[C@](O)(c2ccccc2C(F)(F)F)CN1C(=O)Nc1ccc(Cl)cc1` showed a clearance of 2.89 mL/min/kg. In [2], the Vd worked out at 0.393 L/kg. Further, the half-life was 1 h in [3] and 1.9 h in data set [4].

Compound `O=C(Nc1ccc(-n2ccccc2=O)cn1)[C@H]1C[C@](O)(c2ccc(F)cc2)CN1C(=O)Nc1ccc(Cl)cc1` gave a clearance in [1] of 9.44 mL/min/kg. Also, the Vd in data set [2] came to 1.97 L/kg. The compound further gave a half-life in [4] of 1.8 h.

As for `O=C(Nc1ccc(-n2ccccc2=O)cn1)[C@H]1C[C@](O)(c2ccc(F)c(F)c2)CN1C(=O)Nc1ccc(Cl)cc1`, the clearance in [1] is 13.1 mL/min/kg. The Vd in [2] worked out at 1.6 L/kg. Moreover, the half-life in [3] and in [4] was 2.1 h each time.

Broadly, the Cmax is the peak of the concentration-time curve. By AUC(0-inf) is commonly meant the area under the concentration-time curve extrapolated to infinity. Read a low AUC(0-inf) as less exposure. One may read the bioavailability as the share of a dose that reaches the circulation, judged against a reference dose that is usually intravenous. Read a high bioavailability as good availability. One may read the Tmax as the time from dosing to the highest level. Take `O=C(Nc1ccc(-n2ccccc2=O)cn1)[C@H]1C[C@](O)(c2ccc(F)cc2F)CN1C(=O)Nc1ccc(Cl)cc1`: the values for the Vd in data set [5], in data set [2] and in data set [17] were 2 L/kg, 1.81 L/kg and 2.4 L/kg, respectively. Also, the Cmax in data set [6] was 397 ng/mL; in data set [19] it was 236 ng/mL. Besides, the area under the curve AUC(0-inf) is 6450 ng·h/mL in [7], 1010 ng·h/mL in data set [14], 978 ng·h/mL in [18] and 4870 ng·h/mL in [20]. In addition, the half-life in data set [8] is 3.3 h; in data set [9], 12.6 h; in data set [3] it was 7.3 h; in data set [4] it was 3.3 h. The figures for the clearance in data set [1], in [13] and in data set [15] were 7.64 mL/min/kg, 9.5 mL/min/kg and 2.1 mL/min/kg, respectively. Moreover, the values for the bioavailability in [10] and in data set [12] were 24% and 19%, respectively. The Tmax in [11] turned out to be 1.7 h; in [16], 2 h.

In [1], `Cc1ccc([C@@]2(O)C[C@H](C(=O)Nc3ccc(-n4ccccc4=O)cn3)N(C(=O)Nc3ccc(Cl)cc3)C2)cc1` had a clearance of 10.3 mL/min/kg. The Vd in data set [2] turned out to be 1.58 L/kg. Also, in [4], the half-life is 1.8 h.

Compound `Cc1cccc([C@@]2(O)C[C@H](C(=O)Nc3ccc(-n4ccccc4=O)cn3)N(C(=O)Nc3ccc(Cl)cc3)C2)c1` gave a clearance in data set [1] of 6.78 mL/min/kg. Further, the Vd in data set [2] was 0.438 L/kg. In data set [4], the half-life is 1.4 h.

In turn, `O=C(Nc1ccc(-n2ccccc2=O)cn1)[C@H]1C[C@](O)(c2ccccc2Cl)CN1C(=O)Nc1ccc(Cl)cc1` returned a clearance in data set [1] of 4.16 mL/min/kg. Also, in data set [2], the Vd amounted to 0.923 L/kg. Moreover, the half-life in data set [3] is 0.8 h; in [4], 2.9 h.

For `CO[C@@H]1C[C@H](C(=O)Nc2ccc(-n3ccccc3=O)cn2)N(C(=O)Nc2ccc(Cl)cc2)C1`, the half-life in [4] is 2 h.

`CC[C@@]1(O)C[C@H](C(=O)Nc2ccc(-n3ccccc3=O)cc2F)N(C(=O)Nc2ccc(Cl)cc2)C1`: in data set [4], the half-life was 2.4 h.

In data set [4], `CCO[C@]1(CC)C[C@H](C(=O)Nc2ccc(-n3ccccc3=O)cc2F)N(C(=O)Nc2ccc(Cl)cc2)C1` had a half-life of 1.4 h.

As for `Cc1cccn(-c2ccc(NC(=O)[C@H]3C[C@@](C)(O)CN3C(=O)Nc3ccc(Cl)cc3)c(F)c2)c1=O`, in data set [4], the half-life was 1.6 h.

For `CO[C@]1(C)C[C@H](C(=O)Nc2ccc(-n3ccccc3=O)cc2F)N(C(=O)Nc2ccc(Cl)cc2)C1`, in data set [4], the half-life is 1.7 h.

As to `Cc1ccccc1[C@@]1(O)C[C@H](C(=O)Nc2ccc(-n3ccccc3=O)cn2)N(C(=O)Nc2ccc(Cl)cc2)C1`, the clearance in [1] came out at 5.12 mL/min/kg. Moreover, in [2], the Vd came to 0.468 L/kg. Further, the half-life in data set [4] is 1.3 h.

With `O=C(Nc1ccc(-n2ccccc2=O)cc1F)[C@H]1C[C@](O)(c2ccccc2)CN1C(=O)Nc1ccc(Cl)cc1`, the half-life in data set [21] is 4 h.

Regarding `O=C(Nc1ccc(-n2ccccc2=O)cn1)[C@H]1C[C@](O)(c2ccccc2)CN1C(=O)Nc1ccc(Cl)cc1`, the Vd in [22] stood at 1.49 L/kg. Moreover, the clearance in [23] was 6.73 mL/min/kg. Moreover, the half-life in data set [3] and in data set [4] was 2.9 h each time.

In turn, `CC[C@@]1(O)C[C@H](C(=O)Nc2ccc(-n3cccc(C)c3=O)cc2F)N(C(=O)Nc2ccc(Cl)cc2)C1` showed a half-life in data set [4] of 5.2 h.

Compound `CC[C@@]1(OC)C[C@H](C(=O)Nc2ccc(-n3ccccc3=O)cc2F)N(C(=O)Nc2ccc(Cl)cc2)C1` had a half-life in data set [4] of 1.7 h.

On to `CO[C@@H]1C[C@H](C(=O)Nc2ccc(-n3ccccc3=O)cc2F)N(C(=O)Nc2ccc(Cl)cc2)C1` [ERIBAXABAN], for which the Vd in data set [22] came out at 1.1 L/kg. Further, the half-life is 4.9 h in data set [24], 2 h in [21] and 2.6 h in [4]. Moreover, the clearance in data set [23] was 12 mL/min/kg.
